From ChEMBL document CHEMBL1629526, “4-[1-(Substituted aryl/alkyl carbonyl)-benzoimidazol-2-yl]-benzenesulfonic acids: synthesis, antimicrobial activity, QSAR studies, and antiviral evaluation” (Eur J Med Chem, 2010)
≈ marks a conversion by molar mass, not a printed value.

Experiments:
[1] = system: Influenza B virus; assay: Antiviral activity against Influenza B virus infected in MDCK cells assessed as inhibition of virus induced cytopathicity after 2 to 4 days by MTS assay; format: functional, organism-based
[2] = Cytotoxicity against MDCK cells assessed as altered cell morphology; format: cell-based, Canis lupus familiaris; settings: dog
Summary of the method: (§1)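 Uninfected cell cultures run alongside the antiviral assays, exposed to serial compound dilutions and incubated at 37 °C for 2–4 days. Toxicity was scored microscopically and reported as the minimum cytotoxic concentration (MCC), the lowest concentration causing a detectable change in normal cell morphology.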

[3] = (§2) Cytotoxicity against MDCK cells assessed as cell viability by MTS assay; format: cell-based, Canis lupus familiaris; settings: dog, MDCK cells
Summary of the method: (§3)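 Uninfected cultures were run in parallel with the antiviral assays. Viability was read by colorimetric formazan MTS assay.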

[4] = system: Influenza A virus; assay: Antiviral activity against Influenza A H1N1 virus subtype infected in MDCK cells assessed as inhibition of virus induced cytopathicity after 2 to 4 days by MTS assay; format: functional, organism-based
[5] = system: Influenza B virus; assay: Antiviral activity against Influenza B virus infected in MDCK cells assessed as inhibition of virus induced cytopathicity by visual scoring of CPE; format: functional, organism-based
[6] = system: Influenza A virus; assay: Antiviral activity against Influenza A H3N2 virus subtype infected in MDCK cells assessed as inhibition of virus induced cytopathicity after 2 to 4 days by MTS assay; format: functional, organism-based
[7] = system: Influenza A virus; assay: Antiviral activity against Influenza A H1N1 virus subtype infected in MDCK cells assessed as inhibition of virus induced cytopathicity by visual scoring of CPE; format: functional, organism-based
[8] = Cytotoxicity against african green monkey Vero cells assessed as altered cell morphology; format: cell-based; settings: chlorocebus sabaeus; summary of the method: as §1
[9] = system: Respiratory syncytial virus; assay: Antiviral activity against Respiratory syncytial virus infected in human HeLa cells assessed as inhibition of virus induced cytopathicity after 2 to 4 days by MTS assay; format: functional, organism-based
[10] = (§4) Cytotoxicity against human HeLa cells assessed as cell viability by MTS assay; format: cell-based; settings: HeLa cells; summary of the method: as §3
[11] = Cytotoxicity against human HeLa cells assessed as altered cell morphology; format: cell-based; summary of the method: as §1
[12] = system: Vesicular stomatitis virus; assay: Antiviral activity against Vesicular stomatitis virus infected in human HeLa cells assessed as inhibition of virus induced cytopathicity after 2 to 4 days by MTS assay; format: functional, organism-based
[13] = system: Coxsackievirus B4; assay: Antiviral activity against coxsackievirus B4 infected in human HeLa cells assessed as inhibition of virus induced cytopathicity after 2 to 4 days by MTS assay; format: functional, organism-based; settings: Enterovirus B
[14] = system: Influenza A virus; assay: Antiviral activity against Influenza A H3N2 virus subtype infected in MDCK cells assessed as inhibition of virus induced cytopathicity by visual scoring of CPE; format: functional, organism-based
[15] = system: Vesicular stomatitis virus; assay: Antiviral activity against Vesicular stomatitis virus infected in human HeLa cells assessed as inhibition of virus induced cytopathicity by visual scoring of CPE; format: functional, organism-based
[16] = system: Coxsackievirus B4; assay: Antiviral activity against Coxsackie virus B4 infected in african green monkey Vero cells assessed as inhibition of virus induced cytopathicity after 2 to 4 days by MTS assay; format: functional, organism-based; settings: Enterovirus B
[17] = system: Human alphaherpesvirus 2; assay: Antiviral activity against Herpes simplex virus 2 G infected in HEL cells assessed as inhibition of virus induced cytopathicity after 2 to 4 days by MTS assay; format: functional, organism-based; settings: Human alphaherpesvirus 2, strain G
[18] = system: MDCK; assay: as §2; format: cell-based, Canis lupus familiaris; settings: dog, mdck; summary of the method: as §3
[19] = system: Felid alphaherpesvirus 1; assay: Antiviral activity against Feline herpesvirus 1 infected in cat CRFK cells assessed as inhibition of virus induced cytopathicity after 2 to 4 days by MTS assay; format: functional, organism-based; settings: Felid alphaherpesvirus 1, CRFK
[20] = system: Bacillus subtilis; assay: Antimicrobial activity against Bacillus subtilis after 24 hrs by tube dilution method; format: functional
Summary of the method: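 Serial dilutions in double-strength nutrient broth (I.P.) with ciprofloxacin as reference, tube dilution, incubated 37 °C for 24 h. MIC is the lowest concentration that inhibited growth.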

[21] = system: HeLa; assay: as §4; format: cell-based; settings: hela; summary of the method: as §3
[22] = system: Staphylococcus aureus; assay: Antimicrobial activity against Staphylococcus aureus after 24 hrs by tube dilution method; format: functional
[23] = Cytotoxicity against cat CRFK cells assessed as cell viability by MTS assay; format: cell-based, Felis catus; settings: crfk; summary of the method: as §3
[24] = Cytotoxicity against human HEL cells assessed as altered cell morphology; format: cell-based; summary of the method: as §1
[25] = system: Respiratory syncytial virus; assay: Antiviral activity against Respiratory syncytial virus infected in human HeLa cells assessed as inhibition of virus induced cytopathicity by visual scoring of CPE; format: functional, organism-based
[26] = system: Aspergillus niger; assay: Antimicrobial activity against Aspergillus niger after 7 days by tube dilution method; format: functional; settings: 168 h
[27] = system: Vesicular stomatitis virus; assay: Antiviral activity against Vesicular stomatitis virus infected in HEL cells assessed as inhibition of virus induced cytopathicity after 2 to 4 days by MTS assay; format: functional, organism-based
[28] = system: Human alphaherpesvirus 1; assay: Antiviral activity against Herpes simplex virus 1 KOS infected in HEL cells assessed as inhibition of virus induced cytopathicity after 2 to 4 days by MTS assay; format: functional, organism-based; settings: Human alphaherpesvirus 1, KOS
[29] = system: Human respirovirus 3; assay: Antiviral activity against parainfluenza-3 virus infected in african green monkey Vero cells assessed as inhibition of virus induced cytopathicity after 2 to 4 days by MTS assay; format: functional, organism-based; settings: Human respirovirus 3, Vero
[30] = system: Feline coronavirus; assay: Antiviral activity against Feline coronavirus infected in cat CRFK cells assessed as inhibition of virus induced cytopathicity after 2 to 4 days by MTS assay; format: functional, organism-based; settings: Alphacoronavirus 1, CRFK
[31] = system: Human alphaherpesvirus 1; assay: Antiviral activity against thymidine kinase deficient acyclovir-resistant Herpes simplex virus 1 KOS infected in HEL cells assessed as inhibition of virus induced cytopathicity after 2 to 4 days by MTS assay; format: functional, organism-based; settings: Human alphaherpesvirus 1, KOS
[32] = system: Sindbis virus; assay: Antiviral activity against Sindbis virus infected in african green monkey Vero cells assessed as inhibition of virus induced cytopathicity after 2 to 4 days by MTS assay; format: functional, organism-based
[33] = system: Vaccinia virus; assay: Antiviral activity against Vaccinia virus infected in HEL cells assessed as inhibition of virus induced cytopathicity after 2 to 4 days by MTS assay; format: functional, organism-based; settings: Orthopoxvirus vaccinia
[34] = system: Escherichia coli; assay: Antimicrobial activity against Escherichia coli after 24 hrs by tube dilution method; format: functional
[35] = system: Mammalian orthoreovirus 1; assay: Antiviral activity against Reovirus 1 virus infected in african green monkey Vero cells assessed as inhibition of virus induced cytopathicity after 2 to 4 days by MTS assay; format: functional, organism-based; settings: Mammalian orthoreovirus 1, Vero
[36] = system: Punta Toro virus; assay: Antiviral activity against Punta Toro virus infected in african green monkey Vero cells assessed as inhibition of virus induced cytopathicity after 2 to 4 days by MTS assay; format: functional, organism-based
[37] = system: Coxsackievirus B4; assay: Antiviral activity against coxsackievirus B4 infected in human HeLa cells assessed as inhibition of virus induced cytopathicity by visual scoring of CPE; format: functional, organism-based; settings: Enterovirus B
[38] = system: Candida albicans; assay: Antimicrobial activity against Candida albicans after 48 hrs by tube dilution method; format: functional

Compound	EC50 [1] [µg/mL]	MCC [2] [µg/mL]	EC50 [4] [µg/mL]	EC50 [5] [µg/mL]	EC50 [6] [µg/mL]	EC50 [7] [µg/mL]	MCC [8] [µg/mL]	EC50 [9] [µg/mL]	MCC [11] [µg/mL]	EC50 [12] [µg/mL]	EC50 [13] [µg/mL]	EC50 [14] [µg/mL]	EC50 [15] [µg/mL]	EC50 [16] [µg/mL]	EC50 [17] [µg/mL]	MCC [24] [µg/mL]	EC50 [25] [µg/mL]	EC50 [27] [µg/mL]	EC50 [28] [µg/mL]	EC50 [29] [µg/mL]	also measured
NC12CC3CC(CC(C3)C1)C2 [AMANTADINE]	> 200	> 200	44 (≈ 291 µM)	> 200	0.2 (≈ 1.32 µM)	18 (≈ 119 µM)															CC50 [3]: > 200 µg/mL
Nc1ncnc2c1ncn2C[C@H](O)CO [(S)-DHPA]							> 250	> 250	> 250	> 250	> 250										CC50 [10]: > 250 µg/mL
CC(N)C12CC3CC(CC(C3)C1)C2 (stereo not drawn) [RIMANTADINE]	> 200	> 200	12 (≈ 66.9 µM)	> 200	0.02 (≈ 0.112 µM)	4 (≈ 22.3 µM)						0.03 (≈ 0.167 µM)									CC50 [3]: > 200 µg/mL
Nc1ccc(C(=O)n2c(-c3ccc(S(=O)(=O)O)cc3)nc3ccccc32)cc1	> 4	20	> 4	> 4	> 4	> 4	> 100	> 100	> 100	> 100	> 100	> 4	> 100	> 100	> 100	> 100	> 100	> 100	> 100	> 100	CC50 [18]: 46.8 µg/mL (≈ 119 µM); EC50 [19]: > 100 µg/mL; MBC [20]: > 50 µg/mL; CC50 [21]: > 100 µg/mL; MBC [22]: 12.5 µg/mL (≈ 31.8 µM); CC50 [23]: > 100 µg/mL; MFC [26]: > 50 µg/mL; EC50 [30]: > 100 µg/mL; EC50 [31]: > 100 µg/mL; EC50 [32]: > 100 µg/mL; EC50 [33]: > 100 µg/mL; MBC [34]: 25 µg/mL (≈ 63.5 µM); EC50 [35]: > 100 µg/mL; EC50 [36]: > 100 µg/mL; EC50 [37]: > 100 µg/mL; MFC [38]: > 50 µg/mL
O=C(c1ccccc1O)n1c(-c2ccc(S(=O)(=O)O)cc2)nc2ccccc21	> 20	100	> 20	> 20	> 20	> 20	> 100	> 100	> 100	> 100	> 100	> 20	> 100	> 100	> 100	> 100	> 100	> 100	> 100	> 100	CC50 [18]: > 100 µg/mL; EC50 [19]: > 100 µg/mL; MBC [20]: 25 µg/mL (≈ 63.4 µM); CC50 [21]: > 100 µg/mL; MBC [22]: 25 µg/mL (≈ 63.4 µM); CC50 [23]: > 100 µg/mL; MFC [26]: > 50 µg/mL; EC50 [30]: > 100 µg/mL; EC50 [31]: > 100 µg/mL; EC50 [32]: > 100 µg/mL; EC50 [33]: > 100 µg/mL; MBC [34]: 12.5 µg/mL (≈ 31.7 µM); EC50 [35]: > 100 µg/mL; EC50 [36]: > 100 µg/mL; EC50 [37]: > 100 µg/mL; MFC [38]: 50 µg/mL (≈ 127 µM)
NC(=O)c1ncn([C@@H]2O[C@H](CO)[C@@H](O)[C@H]2O)n1 [RIBAVIRIN]	4.3 (≈ 17.6 µM)	> 100	12 (≈ 49.1 µM)	7 (≈ 28.7 µM)	8.4 (≈ 34.4 µM)	9 (≈ 36.9 µM)	> 250	2.8 (≈ 11.5 µM)	> 250		14 (≈ 57.3 µM)		10 (≈ 40.9 µM)	250 (≈ 1020 µM)	2 (≈ 8.19 µM)	> 250	6 (≈ 24.6 µM)	> 250	1 (≈ 4.09 µM)	95 (≈ 389 µM)	CC50 [10]: > 250 µg/mL; EC50 [31]: 2 µg/mL (≈ 8.19 µM); EC50 [33]: 10 µg/mL (≈ 40.9 µM); EC50 [35]: 112 µg/mL (≈ 459 µM); EC50 [36]: 112 µg/mL (≈ 459 µM); EC50 [37]: 50 µg/mL (≈ 205 µM)
O=C(c1cccc(O)c1)n1c(-c2ccc(S(=O)(=O)O)cc2)nc2ccccc21	> 20	100	> 20	> 20	> 20	> 20	> 100	> 100	> 100	> 100	> 100	> 20	> 100	> 100	> 100	> 100	> 100	> 100	> 100	> 100	CC50 [18]: > 100 µg/mL; EC50 [19]: > 100 µg/mL; MBC [20]: > 50 µg/mL; CC50 [21]: > 100 µg/mL; MBC [22]: 12.5 µg/mL (≈ 31.7 µM); CC50 [23]: > 100 µg/mL; MFC [26]: > 50 µg/mL; EC50 [30]: > 100 µg/mL; EC50 [31]: > 100 µg/mL; EC50 [32]: > 100 µg/mL; EC50 [33]: > 100 µg/mL; MBC [34]: 3.12 µg/mL (≈ 7.91 µM); EC50 [35]: > 100 µg/mL; EC50 [36]: > 100 µg/mL; EC50 [37]: > 100 µg/mL; MFC [38]: 50 µg/mL (≈ 127 µM)
